The values that follow come from ChEMBL document CHEMBL1121744, “Synthesis and antihypertensive activity of a series of 8-substituted 1-oxa-3,8-diazaspiro[4.5]decan-2-ones” (J Med Chem, 1981).

Test [1] relates to Canis familiaris. The test can be described thus: Change in mean arterial pressure in anesthetized dogs for a dose of 0.1 mg/kg. It counts as functional, Canis lupus familiaris, Artery. The gist of the method: (§1)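 Dogs anesthetized with sodium pentobarbital (35 mg/kg iv), femoral artery cannulated for pressure, ECG-triggered heart rate, femoral vein for dosing. Rising iv doses were given 90 min apart, and each dose is the full dose, not cumulative. Value is the maximal mean arterial pressure change 10–15 min after each dose, two dogs per compound, ±3 mmHg. Saline served as control.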

In test [2] the test system is Rattus norvegicus. The test can be described thus: Antihypertensive activity as percentage fall in systolic blood pressure in spontaneously hypertensive rats after a period of 1 hr for a dose of 50 mg/kg. It counts as functional, Artery. A digest of the protocol: (§2)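 Male Okamoto-Aoki SHR, trained, in groups of four matched for mean systolic pressure; one group per run received water vehicle. Oral dosing in water (0.1 mL per 10 g) on two consecutive mornings. After the day-2 dose, rats were restrained at 30.0 ± 1.0 °C. Systolic pressure was read by tail cuff (inflated to 300 mmHg, first pulse) at 1–4 h. % fall is versus the untreated control group, by 1-tail t test (p ≤ 0.05).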

Test [3] has as its system Canis familiaris. Nature of the test: Change in mean arterial pressure in anesthetized dogs for a dose of 1 mg/kg. In kind it is functional, Canis lupus familiaris, Artery. The gist of the method: as §1
In test [4] the test system is Rattus norvegicus. Nature of the test: Percentage fall in systolic blood pressure in spontaneously hypertensive rats after 3 h following 50 mg/kg p.o. It counts as functional, Artery. The note with it: route oral. The gist of the method:
as §2

The subject of test [5] is Rattus norvegicus. The test can be described thus: Percentage fall in systolic blood pressure in spontaneously hypertensive rats after 2 hr following 50 mg/kg p.o. In kind it is functional, Artery. The note with it: route oral. The gist of the method:
as §2

Test [6] has as its target T1, Adrenergic receptor alpha-1 (Rattus norvegicus, UniProt P15823+P23944+P43140).
T1 sequence (P15823 whole entry): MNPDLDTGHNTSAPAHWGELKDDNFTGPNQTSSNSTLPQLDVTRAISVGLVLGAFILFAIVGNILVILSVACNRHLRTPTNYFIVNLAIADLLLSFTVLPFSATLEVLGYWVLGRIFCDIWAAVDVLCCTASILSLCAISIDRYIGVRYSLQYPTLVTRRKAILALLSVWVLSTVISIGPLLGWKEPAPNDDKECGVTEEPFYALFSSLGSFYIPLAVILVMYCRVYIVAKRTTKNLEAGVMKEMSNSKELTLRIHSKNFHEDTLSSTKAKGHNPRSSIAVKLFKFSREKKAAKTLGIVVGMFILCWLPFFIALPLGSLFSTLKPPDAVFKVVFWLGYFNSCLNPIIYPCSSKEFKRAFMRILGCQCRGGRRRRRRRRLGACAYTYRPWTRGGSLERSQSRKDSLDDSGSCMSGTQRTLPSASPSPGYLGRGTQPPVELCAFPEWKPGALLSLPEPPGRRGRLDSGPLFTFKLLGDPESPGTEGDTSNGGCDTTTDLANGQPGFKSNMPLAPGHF
T1 sequence (P23944 whole entry): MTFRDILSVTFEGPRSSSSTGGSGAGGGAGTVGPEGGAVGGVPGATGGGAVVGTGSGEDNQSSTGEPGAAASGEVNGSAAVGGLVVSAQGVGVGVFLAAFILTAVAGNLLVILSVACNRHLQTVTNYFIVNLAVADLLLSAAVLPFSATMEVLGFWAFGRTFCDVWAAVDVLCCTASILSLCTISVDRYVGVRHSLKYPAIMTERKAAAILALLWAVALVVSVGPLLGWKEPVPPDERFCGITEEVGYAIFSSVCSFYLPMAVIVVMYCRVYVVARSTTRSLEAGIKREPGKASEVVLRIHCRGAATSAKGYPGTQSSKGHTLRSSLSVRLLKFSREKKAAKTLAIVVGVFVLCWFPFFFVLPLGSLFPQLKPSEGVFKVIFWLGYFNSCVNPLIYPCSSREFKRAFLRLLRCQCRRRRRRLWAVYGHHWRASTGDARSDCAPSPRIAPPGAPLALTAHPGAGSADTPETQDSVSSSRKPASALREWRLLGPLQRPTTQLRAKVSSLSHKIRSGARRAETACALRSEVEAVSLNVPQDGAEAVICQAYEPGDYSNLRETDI
T1 sequence (P43140 whole entry): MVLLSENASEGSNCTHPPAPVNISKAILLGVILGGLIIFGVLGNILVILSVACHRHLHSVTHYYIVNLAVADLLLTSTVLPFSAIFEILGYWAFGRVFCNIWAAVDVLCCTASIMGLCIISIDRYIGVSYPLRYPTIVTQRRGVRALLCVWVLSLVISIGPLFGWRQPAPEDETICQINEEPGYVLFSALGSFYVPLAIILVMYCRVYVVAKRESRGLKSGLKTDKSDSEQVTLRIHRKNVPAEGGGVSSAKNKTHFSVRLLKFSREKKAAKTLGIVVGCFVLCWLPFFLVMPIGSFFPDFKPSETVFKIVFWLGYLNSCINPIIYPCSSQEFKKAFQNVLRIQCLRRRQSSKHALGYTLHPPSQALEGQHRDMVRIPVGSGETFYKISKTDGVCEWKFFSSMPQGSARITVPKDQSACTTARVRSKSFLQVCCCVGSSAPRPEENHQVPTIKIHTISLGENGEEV
The test can be described thus: Antagonistic potency of compound for Alpha-1 adrenergic receptor. In kind it is functional.

Test [7] deals with Canis familiaris. The test can be described thus: Percent inhibition of the pressor responses to 1 ug/kg iv Epinephrine in pentobarbital-anesthetized dogs for a dose of 1 mg/kg. In kind it is functional. To be noted: Canis lupus familiaris. A digest of the protocol:
(§3)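 Pentobarbital-anesthetized dogs (35 mg/kg iv) with femoral arterial pressure recording. Epinephrine (1 μg/kg), norepinephrine (0.75 μg/kg) and phenylephrine (7.5 μg/kg) iv challenges were given about every 10 min before and after rising iv test doses, which were spaced 90 min apart. Value is % inhibition of the pressor response.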

Test [8] deals with Canis familiaris. The test can be described thus: Percent inhibition of the pressor responses to 7.5 ug/kg iv phenylephrine in pentobarbital-anesthetized dogs for a dose of 0.1 mg/kg. To be noted: Canis lupus familiaris. In kind it is functional. The gist of the method:
as §3

Test [9] relates to Rattus norvegicus. The test can be described thus: Antihypertensive activity as percentage fall in systolic blood pressure in spontaneously hypertensive rats after a period of 4 hr for a dose of 50 mg/kg po. It counts as functional, Artery. A digest of the protocol: as §2

One may read the pA2 as a measure of antagonist potency on a negative log scale. Higher therefore signals a more potent antagonist. For orientation: inhibition in vivo means the change of the read-out against control, counted positive when it falls. Lower therefore signals little suppression. For the molecule `O=C1NCC2(CCN(CCc3c[nH]c4ccccc34)CC2)O1`, the MAP is on record as -2 mmHg in test [1] and -11 mmHg in test [3]. For the same molecule, the “Decrease in blood pressure” value was 16% in test [2], 7% in test [4], 10% in [5] and 8% in test [9]. For the same molecule, the pA2 in [6] is given as 5.5. Moreover, the inhibition in vivo at 1 mg/kg in test [7] was over 100%. The molecule further had an inhibition in vivo at 0.1 mg/kg in [8] of 17%.
`CN1CC2(CCN(CC(O)C3COc4ccccc4O3)CC2)OC1=O` (stereo not drawn): the MAP in test [1] was 4 mmHg; in test [3], -13 mmHg. The “Decrease in blood pressure” value is listed as 28% in test [2], 14% in test [4], 31% in test [5] and 16% in test [9]. Besides, the pA2 in test [6] was 4.5. For the same molecule, the inhibition in vivo at 1 mg/kg in [7] is over 100%. This molecule registered an inhibition in vivo at 0.1 mg/kg in [8] of 0%.
